System: MS2 coat protein
Experiment: apparent Kd, MS2 coat protein; higher = weaker binding; RNA-MaP array; FMN 200 µM where present
Procedure, shortened: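 Apparent Kd: the median of filtered binding-curve fits from single clusters. Designs were transcribed on Illumina sequencing-chip clusters by stalled E. coli RNA polymerase and titrated with SNAP-549-labelled MS2 coat protein from 0.7 or 1.5 nM, doubling to 3 µM, in 100 mM Tris-HCl pH 7.5, 80 mM KCl, 4 mM MgCl2, BSA, DTT, yeast tRNA and Tween-20. Each series ran without and then with constant ligand, and green signal was normalised to red-channel RNA signal and control-cluster median Fmax.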

[1] = designed as: OFF switch for flavin mononucleotide, no ligand
[2] = ligand present: flavin mononucleotide, designed as: OFF switch for flavin mononucleotide
[3] = designed as: ON switch for flavin mononucleotide, no ligand
[4] = ligand present: flavin mononucleotide, designed as: ON switch for flavin mononucleotide

Sequence | apparent Kd [1] [nM] | apparent Kd [2] [nM] | apparent Kd [3] [nM] | apparent Kd [4] [nM]
UUGUUACAUGAGGAUCACCCAUGUGAGGAUAUGGCCCGCCCGGCGUGUGCUGGUUUUGUCAGAAGGCGCGUGGG | 61.6 | 170 | – | –
AAAAAACAUGAGGAUCACCCAUGUGAGGAUAUGCUAAAAAAAAAAAAAAAAAAAAAAUGCAGAAGGUACAAAAA | 75.9 | 72.8 | – | –
UUGCAGUCGUCAGGAUAUAGUAUUACGGCCAUUUAUUUUUUCAUACAUGAGGAUCACCCAUGUCGCUAGAAGGGAUUAUCGAUU | 49.1 | 45.4 | – | –
GCGUGCGAUAGGACGUCUGAGGGCAGAAGGCACAUGAGGAUCACCCAUGUAACGAUCUCUUCAAGUGAGGAUAUGUGCUCAUUG | 29.7 | 114 | – | –
CUGUUAUAGGUCCAGAAUUACAACAUGAGGAUCACCCAUGUGCAGGAUAUCGGGUUGAUAGGCGCCGAGAAGGGCAUAGUCACG | 64.5 | 106 | – | –
AGUGAGGGAGGAUAUACGUUGGUAUCACUGCAUUCGUCGUCACAUGAGGAUCACCCAUGUAGAAGGCCCGAGAG | 28.8 | 79.1 | – | –
CUUCGACAUGAGGAUCACCCAUGUCAGGAUAUUGUGUAUCUGGUUUUUUACAGAUAGACAAGAAGGGAUGUGUU | 27.1 | 23.4 | – | –
CAUUAAUUCAUUAUAUUAAUUUUACAGGAUAUGUAACAUGAGGAUCACCCAUGUAUUCUAGGUUAACAGAAGGGUAUUACUUGU | 28.6 | 22.9 | – | –
UUAUUAUGUGUAGGAUAUGCAUAUCAUUAUUAUGCAGAAGGACAUGAGGAUCACCCAUGUAUAUUAUUAUUAUAUAUUAUAUAU | 15.3 | 16.6 | – | –
AGCUAGUCAGGAUAUACGCGAACGAACGAAGCAGUGAAGGGACAUGAGGAUCACCCAUGUAGAAGGGACUAGCA | 27.1 | 53.7 | – | –
CCGUUACAUGAGGAUCACCCAUGUGAGGAUAUCGGGAUGACUGGCAGCGUGCGGGACUCGAGAAGGCACUGGGC | 46.1 | 41.5 | – | –
GUUUUCGCAUGAGGAUAUGCUCGCAUUUCUAGAGCAGAAGGUAUGUCUAUAGACAUGAGGAUCACCCAUGUAUUUAACUUUGAA | – | – | 186 | 34.4
AAUUUACAUGAGGAUCACCCAUGUCAGGAUAUGGUUUUAUUUUUUUUUUUUUUUGAUUCCAGAAGGGACAGUUA | 21.1 | 19.7 | – | –
AUGCUAGUGUGAGGAUAUUAGACAUGAGGAUCACCCAUGUGUAAGAUCAUGACGAUCACGCAUGAUAAGAAGGUACAUUAGCAU | 54.6 | 99.7 | – | –
GCUGCGUAUGAGAAGGCGAUCAUGAAACAUGAUCGAGGAUAUCAUGUUUACAUGAGGAUCACCCAUGUAUGGGUAUAAUGCAGC | – | – | 335 | 18.1
AAUUAUUGAUGAGGAUAUUGUGGUGAAACACGACGAGAAGGCAUAUGUCACAUGAGGAUCACCCAUGUGAGCCUUGUGCAUAUA | 19.9 | 18.9 | – | –
AUUUCGUUAGCAGGAUAUGGACAGGCCUGUCCGUAUUGAGACAGUAACAUGAGGAUCACCCAUGUCCAGAAGGGCUCGAAGUAU | 30.2 | 43.9 | – | –
GUCAAGUGAGGAUAUGAUUGUACGGCAGACUAGCGUCUGCAUCAGAAGGCACAUGAGGAUCACCCAUGUUUGUC | 19.1 | 16.9 | – | –
GUCAGCUCGUGAGGAUAUACAACACUGCUUCGGCAGUGUAUUUAGAUCACAUGAGGAUCACCCAUGUAGAAGGCACGAGCUGAU | 15.6 | 363 | – | –
AUGAGUAAAGCAGGAUAUCUAUUGACUCUGUAACAUGAGGAUCACCCAUGUAGAGAAGGGCUAAUUCUUACUCUUCGGAGUUGA | 10.2 | 11.7 | – | –
AAACCGUGUGGAGGAUAUGCAGUUGAGGUGAGGUAGCAACUCUAUACGACAGCAGAAGGCCACAUGAGGAUCACCCAUGUAGGU | 489 | 158 | – | –
UCAUUAUAAAUCCAUCAUAACUACAUGAGGAUCACCCAUGUGCAGGAUAUCGAUGGUUUAACUAUCGAGAAGGGCAUUUACAGA | 47.8 | 146 | – | –
UGUGUGAGACAGGAUAUGCUGGAUGAGAGGCGGGUAGAAGGGUCUACAUGAGGAUCACCCAUGUGGCCGGUUGG | 17 | 16.9 | – | –
GCGUAGUUCUAGAAGGUGCUAGCGAUAAGCUAGCAAGGAUAUAGACAUGAGGAUCACCCAUGUCUUUGUGACAUCGACAUACGC | 5.62 | 7.03 | – | –
GCCUCACAUGAGGAUCACCCAUGUCAGGAUAUAGGAGGCGGUAGAAAUCCUACCGCCGCUAGAAGGGACUGGCA | 42.8 | 90.7 | – | –
CUUUUGUGAGGAUAUCAGUAGUAAAUUAAUAAAAUUACUACUGAGAAGGCACAUGAGGAUCACCCAUGUUCCUC | 42.6 | 285 | – | –
GGUACCUUUACAGGAUAUGCUAGCCUUUGGUUAGCAGAAGGGUGAUACAUGAGGAUCACCCAUGUGGUGCCAGGGCGUGAGCCC | – | – | 79.2 | 447

Source: the EternaBench riboswitch data
